pIC50: −log10 of the molar value.
What was measured:
[1] = tested on: IGROV-1; assay: Concentration of compound that cause 50% cytotoxicity of IGROV1 ovarian cancer cell line; type: functional; details: Homo sapiens, read-out: Log LC50 (the source's name) (converted)
How it was run: (§1)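 NCI 60-cell-line panel screen. Each line was seeded in 96-well plates at a density set by its growth characteristics and incubated drug-free for 24 h. Test agents were then added at five 10-fold dilutions, with a top concentration of 100 μM.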

[2] = tested on: A549; assay: Inhibitory activity against A549 lung adenocarcinoma cell line; type: functional, cell-based; details: Homo sapiens
How it was run: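 Cells grown in RPMI 1640 with 2 mM L-glutamine and 10% fetal calf serum, 37 °C, 5% CO2. Seeded at 5 × 10³ per well, 24 h adherence, then drug 0.1 nM–100 μM final (n = 8; DMSO stocks, dilutions in medium) for 72 h.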

[3] = tested on: A549; assay: Concentration of compound that cause 50% cytotoxicity of A549/ATCC non small cell lung cancer cell line; type: functional; details: Homo sapiens, read-out: Log LC50 (the source's name) (converted); how it was run: as §1
[4] = tested on: MDA-MB-231; assay: Concentration of compound that cause 50% cytotoxicity of MDA-MB-231/ATCC breast cancer cell line; type: functional; details: Homo sapiens, read-out: Log LC50 (the source's name) (converted); how it was run: as §1
[5] = tested on: K562; assay: Concentration of compound that cause 50% cytotoxicity of K-562 leukemia cell line; type: functional; details: Homo sapiens, read-out: LC50 (the source's name); how it was run: as §1
[6] = tested on: CCRF-CEM; assay: Concentration of compound that cause 50% cytotoxicity of CCRF-CEM leukemia cell line; type: functional; details: Homo sapiens, read-out: Log LC50 (the source's name) (converted); how it was run: as §1
[7] = tested on: HOP-62; assay: Concentration of compound that cause 50% cytotoxicity of HOP-62 non small cell lung cancer cell line; type: functional; details: Homo sapiens, read-out: Log LC50 (the source's name) (converted); how it was run: as §1
[8] = tested on: Panel NCI-60 (60 carcinoma cell lines); assay: In vitro mean growth lethal concentration in renal subpanel against 60-cell panel; type: functional; details: Homo sapiens, read-out: Mean LC50
[9] = tested on: BT-549; assay: Concentration of compound that cause 50% cytotoxicity of BT-549 breast cancer cell line; type: functional; details: Homo sapiens, read-out: Log LC50 (the source's name) (converted); how it was run: as §1
[10] = tested on: EKVX; assay: Concentration of compound that cause 50% cytotoxicity of EKVX non small cell lung cancer cell line; type: functional; details: Homo sapiens, read-out: Log LC50 (the source's name) (converted); how it was run: as §1
[11] = tested on: U-251; assay: Concentration of compound that cause 50% cytotoxicity of U251 CNS cancer cell line; type: functional; details: Homo sapiens, read-out: Log LC50 (the source's name) (converted); how it was run: as §1
[12] = tested on: MDA-N; assay: Concentration of compound that cause 50% cytotoxicity of MDA-N breast cancer cell line; type: functional; details: Homo sapiens, read-out: Log LC50 (the source's name) (converted); how it was run: as §1
[13] = tested on: SR; assay: Concentration of compound that cause 50% cytotoxicity of SR leukemia cell line; type: functional; details: Homo sapiens, read-out: LC50 (the source's name); how it was run: as §1
[14] = tested on: DU-145; assay: Concentration of compound that cause 50% cytotoxicity of DU-145 prostate cancer cell line; type: functional; details: Homo sapiens, read-out: Log LC50 (the source's name) (converted); how it was run: as §1
[15] = tested on: Panel NCI-60 (60 carcinoma cell lines); assay: In vitro mean growth inhibitory activity against 60-cell panel; type: functional; details: Homo sapiens
[16] = tested on: HT-29; assay: Concentration of compound that cause 50% cytotoxicity of HT-29 colon cancer cell line; type: functional; details: Homo sapiens, read-out: Log LC50 (the source's name) (converted); how it was run: as §1
[17] = tested on: 786-0; assay: Concentration of compound that cause 50% cytotoxicity of 786-0 renal cancer cell line; type: functional; details: Homo sapiens, read-out: Log LC50 (the source's name) (converted); how it was run: as §1
[18] = tested on: NCI-H460; assay: Concentration of compound that cause 50% cytotoxicity of NCI-H460 non small cell lung cancer cell line; type: functional; details: Homo sapiens, read-out: Log LC50 (the source's name) (converted); how it was run: as §1
[19] = tested on: HCT-15; assay: Concentration of compound that cause 50% cytotoxicity of HCT-15 colon cancer cell line; type: functional; details: Homo sapiens, read-out: Log LC50 (the source's name) (converted); how it was run: as §1
[20] = tested on: SW-620; assay: In vitro lethal concentration against least sensitive colon SW-620 cell line; type: functional; details: Homo sapiens, read-out: LC50 (the source's name)
[21] = tested on: M14; assay: Concentration of compound that cause 50% cytotoxicity of M14 melanoma cell line; type: functional; details: Homo sapiens, read-out: Log LC50 (the source's name) (converted); how it was run: as §1
[22] = tested on: MDA-MB-435; assay: Concentration of compound that cause 50% cytotoxicity of MDA-MB-435 breast cancer cell line; type: functional; details: Homo sapiens, read-out: Log LC50 (the source's name) (converted); how it was run: as §1
[23] = tested on: OVCAR-4; assay: Concentration of compound that cause 50% cytotoxicity of OVCAR-4 ovarian cancer cell line; type: functional; details: Homo sapiens, read-out: Log LC50 (the source's name) (converted); how it was run: as §1
[24] = tested on: ACHN; assay: In vitro lethal concentration against most sensitive ACHN cell line; type: functional; details: Homo sapiens, read-out: LC50 (the source's name)
[25] = tested on: SF-268; assay: Concentration of compound that cause 50% cytotoxicity of SF-268 CNS cancer cell line; type: functional; details: Homo sapiens, read-out: Log LC50 (the source's name) (converted); how it was run: as §1
[26] = tested on: SW-620; assay: Concentration of compound that cause 50% cytotoxicity of SW-620 colon cancer cell line; type: functional; details: Homo sapiens, read-out: LC50 (the source's name); how it was run: as §1
[27] = tested on: UO-31; assay: Concentration of compound that cause 50% cytotoxicity of UO-31 renal cancer cell line; type: functional; details: Homo sapiens, read-out: Log LC50 (the source's name) (converted)
[28] = tested on: A498; assay: Concentration of compound that cause 50% cytotoxicity of A498 renal cancer cell line; type: functional; details: Homo sapiens, read-out: Log LC50 (the source's name) (converted); how it was run: as §1
[29] = tested on: CAKI-1; assay: Concentration of compound that cause 50% cytotoxicity of CAKI-1 renal cancer cell line; type: functional; details: Homo sapiens, read-out: Log LC50 (the source's name) (converted); how it was run: as §1
[30] = tested on: UACC-257; assay: Concentration of compound that cause 50% cytotoxicity of UACC-257 melanoma cell line; type: functional; details: Homo sapiens, read-out: Log LC50 (the source's name) (converted)
[31] = tested on: Panel NCI-60 (60 carcinoma cell lines); assay: In vitro mean growth lethal concentration in colon subpanel against 60-cell panel; type: functional; details: Homo sapiens, read-out: Mean LC50
[32] = tested on: MCF7; assay: Concentration of compound that cause 50% cytotoxicity of MCF-7 breast cancer cell line; type: functional; details: Homo sapiens, read-out: Log LC50 (the source's name) (converted); how it was run: as §1

## O=C1C=CC(O)(c2nc3ccccc3s2)C=C1
[1]
  CC50: 5.37 µM
[2]
  pIC50: 5.63
[3]
  CC50: 43.7 µM
[4]
  CC50: 5.75 µM
[5]
  CC50: > 4 µM
[6]
  CC50: 2.57 µM
[7]
  CC50: 12.6 µM
[8]
  CC50: 1.57 µM
[9]
  CC50: 4.79 µM
[10]
  CC50: 5.75 µM
[11]
  CC50: 2.57 µM
[12]
  CC50: 1 µM
[13]
  CC50: > 4 µM
[14]
  CC50: 3.39 µM
[15]
  GI50: 0.23 µM
[16]
  CC50: 0.692 µM
[17]
  CC50: 1.05 µM
[18]
  CC50: 44.7 µM
[19]
  CC50: 2.45 µM
[20]
  CC50: > 100 µM
[21]
  CC50: 5.25 µM
[22]
  CC50: 1.51 µM
[23]
  CC50: 3.8 µM
[24]
  CC50: 0.69 µM
[25]
  CC50: 6.31 µM
[26]
  CC50: > 4 µM
[27]
  CC50: 0.955 µM
[28]
  CC50: 8.51 µM
[29]
  CC50: 1.35 µM
[30]
  CC50: 9.77 µM
[31]
  CC50: 1.76 µM
[32]
  CC50: 4.07 µM

From ChEMBL document CHEMBL1145965, “4-Substituted 4-hydroxycyclohexa-2,5-dien-1-ones with selective activities against colon and renal cancer cell lines” (J Med Chem, 2003)
